Experimental data reported in ChEMBL document CHEMBL4014347, “Targeting Mycolic Acid Transport by Indole-2-carboxamides for the Treatment of Mycobacterium abscessus Infections” (J Med Chem, 2017).
Converted amounts (≈) assume the structure as drawn. The source made the active and inactive calls. The calls are words filed in the database; no cut-off is given here.

Key:
CYP2D6 = CYP2D6 (Homo sapiens, UniProt P10635); assay: Inhibition of CYP2D6 in human liver microsomes preincubated for 5 mins followed by NADPH addition at 10 uM measured after 10 mins by LC-MS/MS analysis relative to control; type: ADME
Sequence of CYP2D6 (P10635 whole entry): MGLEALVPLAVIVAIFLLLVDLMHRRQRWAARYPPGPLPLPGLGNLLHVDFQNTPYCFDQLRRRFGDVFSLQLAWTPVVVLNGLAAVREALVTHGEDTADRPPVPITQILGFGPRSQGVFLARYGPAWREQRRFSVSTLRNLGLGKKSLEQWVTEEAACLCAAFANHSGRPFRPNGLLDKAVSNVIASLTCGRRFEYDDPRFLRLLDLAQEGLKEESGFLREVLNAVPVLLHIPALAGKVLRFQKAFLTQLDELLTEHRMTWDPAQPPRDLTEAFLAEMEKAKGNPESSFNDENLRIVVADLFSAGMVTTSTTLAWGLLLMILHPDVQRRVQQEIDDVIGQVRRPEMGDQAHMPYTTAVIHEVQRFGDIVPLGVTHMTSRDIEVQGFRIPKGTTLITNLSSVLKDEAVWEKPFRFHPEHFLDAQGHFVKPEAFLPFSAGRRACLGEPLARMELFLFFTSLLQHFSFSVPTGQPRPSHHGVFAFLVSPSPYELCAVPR

[1] = Antibacterial activity against CF patient derived Mycobacterium abscessus subsp. bolletii isolate 97 smooth variant after 3 to 5 days by two fold serial dilution method; type: functional; settings: Mycobacteroides abscessus
Method in brief: (§1)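 Broth microdilution in cation-adjusted Mueller−Hinton broth per CLSI; inoculum 5 × 10^6 CFU/mL of exponential-phase bacteria; two-fold serial dilutions, solvent-only wells as control; 30 °C for 3−5 days; MIC read visually and confirmed by absorbance at 560 nm; triplicate on three independent occasions.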

[2] = Selectivity index, ratio of IC50 for African green monkey Vero cells to MIC=<90 for Mycobacterium tuberculosis; type: toxicity; settings: read-out: Selectivity Index
[3] = test system: Mycobacteroides abscessus; assay: Antibacterial activity against non CF patient derived Mycobacterium abscessus subsp. abscessus isolate 2587 smooth variant after 3 to 5 days by two fold serial dilution method; type: functional; method in brief: as §1
[4] = test system: Mycobacterium tuberculosis; assay: Inhibition of C-terminal His-tagged Mycobacterium tuberculosis Ag85C expressed in Escherichia coli C41 (DE3) at 2.5 to 50 uM after 1 hr by resorufin butyrate-based fluorescence assay
Method in brief: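 Purified Ag85C mycolyltransferase activity measured with the fluorescent probe resorufin butyrate; compounds tested at 2.5 to 50 μM.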

Cytochrome P450 1A2 = target: T1, Cytochrome P450 1A2 (Homo sapiens, UniProt P05177); assay: Inhibition of CYP1A2 in human liver microsomes preincubated for 5 mins followed by NADPH addition measured after 10 mins by LC-MS/MS analysis; type: ADME
T1 sequence (P05177 whole entry): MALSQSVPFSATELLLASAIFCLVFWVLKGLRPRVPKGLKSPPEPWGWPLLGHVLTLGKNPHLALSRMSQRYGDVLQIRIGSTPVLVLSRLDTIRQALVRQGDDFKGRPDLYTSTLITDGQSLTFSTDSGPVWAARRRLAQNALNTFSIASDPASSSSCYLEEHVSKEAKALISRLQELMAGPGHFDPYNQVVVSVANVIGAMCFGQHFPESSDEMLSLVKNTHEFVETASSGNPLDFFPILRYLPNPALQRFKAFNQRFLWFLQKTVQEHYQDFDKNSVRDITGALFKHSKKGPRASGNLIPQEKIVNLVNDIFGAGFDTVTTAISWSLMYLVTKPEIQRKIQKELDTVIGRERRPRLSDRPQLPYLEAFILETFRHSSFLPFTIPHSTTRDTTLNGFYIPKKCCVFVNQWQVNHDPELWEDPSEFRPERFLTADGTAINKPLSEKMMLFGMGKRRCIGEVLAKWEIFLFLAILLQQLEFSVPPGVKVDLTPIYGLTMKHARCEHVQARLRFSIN

Cytochrome P450 2C19 = Cytochrome P450 2C19 (Homo sapiens, UniProt P33261); assay: Inhibition of CYP2C19 in human liver microsomes preincubated for 5 mins followed by NADPH addition measured after 40 mins by LC-MS/MS analysis; type: ADME
Sequence of Cytochrome P450 2C19 (P33261 whole entry): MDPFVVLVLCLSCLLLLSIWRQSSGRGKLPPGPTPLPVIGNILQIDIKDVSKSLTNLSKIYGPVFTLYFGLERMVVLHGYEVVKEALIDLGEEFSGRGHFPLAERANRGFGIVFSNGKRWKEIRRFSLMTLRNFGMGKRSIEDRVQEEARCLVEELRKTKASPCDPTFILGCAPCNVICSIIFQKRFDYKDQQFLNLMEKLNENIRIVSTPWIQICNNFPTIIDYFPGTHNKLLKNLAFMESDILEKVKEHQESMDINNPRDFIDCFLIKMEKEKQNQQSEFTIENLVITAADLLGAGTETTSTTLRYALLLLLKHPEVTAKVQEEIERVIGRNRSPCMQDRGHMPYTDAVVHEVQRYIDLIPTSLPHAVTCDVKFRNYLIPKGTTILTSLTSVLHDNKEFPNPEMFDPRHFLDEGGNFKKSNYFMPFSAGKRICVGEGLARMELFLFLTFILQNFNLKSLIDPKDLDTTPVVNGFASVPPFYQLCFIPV

[5] = test system: Mycobacteroides abscessus; assay: Antibacterial activity against Mycobacterium abscessus CIP104536 smooth variant assessed as reduction in viable colony forming unit at […] after 4 days by time-kill assay; type: functional
Liver [6] = assay: Intrinsic clearance in mouse liver microsomes at 0.5 uM in presence of NADPH by LC-MS/MS analysis; type: ADME, microsome
Method in brief: (§2)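 Compound (0.5 μM) incubated with mouse or rat liver microsomes plus NADPH regenerating system; aliquots every 3 min over 30 min analysed for parent by LC-MS/MS; monoexponential decay rate normalized to microsomal protein, expressed as mL/min/g liver.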

[7] = Antibacterial activity against CF patient derived Mycobacterium abscessus subsp. bolletii isolate 112 rough variant after 3 to 5 days by two fold serial dilution method; type: functional; settings: Mycobacteroides abscessus; method in brief: as §1
Liver [8] = assay: Intrinsic clearance in rat liver microsomes at 0.5 uM in presence of NADPH by LC-MS/MS analysis; type: ADME, microsome; method in brief: as §2
Salmonella typhimurium = assay: Mutagenicity in Salmonella typhimurium TA100 in presence of rat liver S9 fraction assessed as increase in revertant colonies at 0.24 to 500 ug/well after 72 hrs by Ames test relative to control; type: toxicity; settings: salmonella enterica subsp. enterica serovar typhimurium, s9, 72 h
Method in brief: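 Reverse mutation at histidine locus in S. typhimurium TA98 (frameshift) and TA100 (base-pair substitution), with and without S9; 0.24−500 μg/well; 37 ± 2 °C for 72 h, triplicates; DMSO vehicle; sodium azide, 2-nitrofluorene, 2-aminoanthracene positive controls; positive if revertants rise ≥2-fold over negative control dose-dependently.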

[9] = test system: Mycobacteroides abscessus; assay: Antibacterial activity against CF patient derived Mycobacterium abscessus subsp. abscessus rough variant after 3 to 5 days by two fold serial dilution method; type: functional; method in brief: as §1
[10] = Protein binding in rat plasma at 5 uM after 10 mins by LC-MS/MS analysis; type: ADME, cell-free; settings: read-out: PPB (converted)
Method in brief: (§3)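 Ultracentrifugation method: 5 μM compound in mouse or rat plasma (from DMSO stock), 10 min at 37 °C; total concentration from incubated plasma, unbound from middle-layer supernatant after 200000g for 4.5 h; niflumic acid internal standard, acetonitrile, filtered, LC-MS/MS.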

[11] = test system: Mycobacteroides abscessus; assay: Antibacterial activity against CF patient derived Mycobacterium abscessus subsp. massiliense isolate 185 smooth variant after 3 to 5 days by two fold serial dilution method; type: functional; method in brief: as §1
[12] = test system: Mycobacteroides abscessus; assay: Antibacterial activity against non CF patient derived Mycobacterium abscessus subsp. abscessus isolate CIP104536 smooth variant after 3 to 5 days by two fold serial dilution method; type: functional; method in brief: as §1
[13] = test system: Mycobacteroides abscessus; assay: Antibacterial activity against CF patient derived Mycobacterium abscessus subsp. massiliense isolate 212 smooth variant after 3 to 5 days by two fold serial dilution method; type: functional; method in brief: as §1
[14] = test system: Mycobacteroides abscessus; assay: Antibacterial activity against CF patient derived Mycobacterium abscessus subsp. massiliense isolate 107 smooth variant after 3 to 5 days by two fold serial dilution method; type: functional; method in brief: as §1
[15] = test system: Mycobacteroides abscessus; assay: Effect on de novo mycolic acid biosynthesis in Mycobacterium abscessus CIP104536 smooth variant at 6.2 ug/ml preincubated for 1 hr followed by [14C]acetic acid addition measured after 2 hrs by TLC based autoradiography analysis; type: functional
Method in brief: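 Exponential cultures in 7H9 with OADC exposed to increasing drug concentrations for 1 h at 37 °C with agitation, then labelled with 1 μCi/mL [14C]acetate (56 mCi/mmol) for 2 h; apolar lipids (TMM, TDM) run on TLC in chloroform/methanol/water 40:8:1; MAME and arabinogalactan-bound mycolates in petroleum ether/acetone 95:5; autoradiography.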

Cytochrome P450 3A4 = Cytochrome P450 3A4 (Homo sapiens, UniProt P08684); assay: Inhibition of CYP3A4 in human liver microsomes preincubated for 5 mins followed by NADPH addition measured after 5 mins by LC-MS/MS analysis; type: ADME
Sequence of Cytochrome P450 3A4 (P08684 whole entry): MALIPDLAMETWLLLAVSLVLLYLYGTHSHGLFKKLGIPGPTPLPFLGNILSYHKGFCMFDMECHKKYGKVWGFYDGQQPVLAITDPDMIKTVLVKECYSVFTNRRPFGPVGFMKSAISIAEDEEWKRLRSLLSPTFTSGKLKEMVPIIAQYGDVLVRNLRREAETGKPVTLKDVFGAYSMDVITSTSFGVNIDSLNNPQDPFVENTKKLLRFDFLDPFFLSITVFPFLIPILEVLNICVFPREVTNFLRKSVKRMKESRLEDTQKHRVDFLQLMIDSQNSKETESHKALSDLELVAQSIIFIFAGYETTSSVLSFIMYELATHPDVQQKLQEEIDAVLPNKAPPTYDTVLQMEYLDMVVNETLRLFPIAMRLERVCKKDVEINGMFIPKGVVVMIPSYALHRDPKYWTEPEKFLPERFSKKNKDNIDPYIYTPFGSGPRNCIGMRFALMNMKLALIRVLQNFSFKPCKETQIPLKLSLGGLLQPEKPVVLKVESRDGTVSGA

[16] = test system: Mycobacteroides abscessus; assay: Antibacterial activity against Mycobacterium abscessus CIP_OK4-10 harboring MAB_4508 g925c/A309P mutant after 3 to 5 days by two fold serial dilution method; type: functional; method in brief: as §1
[17] = test system: Mycobacteroides abscessus; assay: Antibacterial activity against CF patient derived Mycobacterium abscessus subsp. abscessus isolate 3321 smooth variant after 3 to 5 days by two fold serial dilution method; type: functional; method in brief: as §1
[18] = Protein binding in mouse plasma at 5 uM after 10 mins by LC-MS/MS analysis; type: ADME, cell-free; settings: read-out: PPB (converted); method in brief: as §3
[19] = test system: Mycobacteroides abscessus; assay: Antibacterial activity against CF patient derived Mycobacterium abscessus subsp. abscessus isolate 2069 smooth variant after 3 to 5 days by two fold serial dilution method; type: functional; method in brief: as §1

`O=C(NC1CCCCCC1)c1cc2c(Cl)cc(Cl)cc2[nH]1` showed an inhibition at 10 min, 10 µM (CYP2D6) of 10%, an MIC [1] of 0.125 mg/L (≈ 0.384 µM) and a selectivity ratio [2] of 2050 to 4100. The MIC [3] was 0.125 mg/L (≈ 0.384 µM), the inhibition [4] was “inactive” and the IC50 (Cytochrome P450 1A2) was at most 20 µM. The IC50 (Cytochrome P450 2C19) was at most 20 µM, the Activity [5] was “Active” and the CLH (Liver [6]) was 4.8 mL/min/g. For the same compound, the MIC [7] was 0.125 mg/L (≈ 0.384 µM), the CLH (Liver [8]) was 6.3 mL/min/g and the “fold change (FC)” value (Salmonella typhimurium) was under 2. The MIC [9] was 0.125 mg/L (≈ 0.384 µM), the fraction unbound at 10 min, 5 µM [10] was 0.008 and the MIC [11] was 0.125 mg/L (≈ 0.384 µM). For the same compound, the MIC [12] was 0.125 mg/L (≈ 0.384 µM), the MIC [13] was 0.125 mg/L (≈ 0.384 µM) and the MIC [14] was 0.25 mg/L (≈ 0.769 µM). The Activity [15] was “inactive”, the IC50 (Cytochrome P450 3A4) was at most 20 µM and the MIC [16] was 32 mg/L (≈ 98.4 µM). It also gave an MIC [17] of 0.125 mg/L (≈ 0.384 µM), a fraction unbound at 10 min, 5 µM [18] of 0.011 and an MIC [19] of 0.125 mg/L (≈ 0.384 µM).
